Assay results reported in ChEMBL document CHEMBL1126663, “Purine 2'-deoxy-2'-fluororibosides as antiinfluenza virus agents” (J Med Chem, 1993).

Columns and labels:
[1] = Cytotoxicity in uninfected dog kidney (MDCK) cells.; assay type: cell-based; conditions: Canis lupus familiaris
Summary of the method: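 Dividing MDCK cells seeded at 2 × 10^4 cells/well in 24-well plates; compound added to growth medium at various concentrations. Cell growth compared with untreated controls over 4 days incubation (3-4 cell doublings).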

Influenza A virus = assay: Antiviral activity against Influenza virus (A/Sweden/3/50/ (H1N1)) in dog kidney (MDCK) cells expressed.; assay type: functional, organism-based
Summary of the method: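 Plaque reduction assay. Confluent MDCK monolayers were infected with 50-150 PFU in the presence of compound, then overlaid with nutrient agarose containing 0.1 µg/mL trypsin, 100 µg/mL DEAE-dextran and compound. After 3-4 days at 36 °C, cells were formalin-fixed and methyl violet-stained, and plaques were counted as % of the untreated infected control, in triplicate. IC50 came from mean-versus-log concentration curves.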

| SMILES | IC50 [1] | IC50 (Influenza A virus) |
| --- | --- | --- |
| COc1nc(N)nc2c1ncn2[C@@H]1O[C@H](CO)[C@@H](O)[C@H]1F | > 500 µM | 16 µM |
| CSc1ncnc2c1ncn2[C@@H]1O[C@H](CO)[C@@H](O)[C@H]1F | > 500 µM | > 100 µM |
| OC[C@H]1O[C@@H](n2cnc3c(O)ncnc32)[C@H](F)[C@@H]1O | > 500 µM | > 100 µM |
| Nc1nc(F)nc2c1ncn2[C@@H]1O[C@H](CO)[C@@H](O)[C@H]1F | 120 µM | > 100 µM |
| CSc1nc(N)nc2c1ncn2[C@@H]1O[C@H](CO)[C@@H](O)[C@H]1F | > 500 µM | > 100 µM |
| CCOc1nc(N)nc2c1ncn2[C@@H]1O[C@H](CO)[C@@H](O)[C@H]1F | > 500 µM | 29 µM |
| Cc1nc(N)nc2c1ncn2[C@@H]1O[C@H](CO)[C@@H](O)[C@H]1F | > 500 µM | > 100 µM |
| CCOc1ncnc2c1ncn2[C@@H]1O[C@H](CO)[C@@H](O)[C@H]1F | > 500 µM | > 100 µM |
| COc1nc(N)c2ncn([C@@H]3O[C@H](CO)[C@@H](O)[C@H]3F)c2n1 | > 500 µM | > 100 µM |
| Nc1nc(NC2CC2)c2ncn([C@@H]3O[C@H](CO)[C@@H](O)[C@H]3F)c2n1 | > 500 µM | 72 µM |
| Nc1nc(I)c2ncn([C@@H]3O[C@H](CO)[C@@H](O)[C@H]3F)c2n1 | 300 µM | 23 µM |
| Nc1nc(N)c2ncn([C@@H]3O[C@H](CO)[C@@H](O)[C@H]3F)c2n1 | > 500 µM | 15 µM |
| Nc1nc(Cl)c2ncn([C@@H]3O[C@H](CO)[C@@H](O)[C@H]3F)c2n1 | > 500 µM | 17 µM |
| Nc1ncc2ncn([C@@H]3O[C@H](CO)[C@@H](O)[C@H]3F)c2n1 | > 500 µM | > 100 µM |
| Cc1nc(N)c2ncn([C@@H]3O[C@H](CO)[C@@H](O)[C@H]3F)c2n1 | > 500 µM | > 100 µM |
| OC[C@H]1O[C@@H](n2cnc3c(NC4CC4)ncnc32)[C@H](F)[C@@H]1O | > 500 µM | > 100 µM |
| COc1ncnc2c1ncn2[C@@H]1O[C@H](CO)[C@@H](O)[C@H]1F | > 500 µM | > 100 µM |
| CCCOc1nc(N)nc2c1ncn2[C@@H]1O[C@H](CO)[C@@H](O)[C@H]1F | > 500 µM | 36 µM |
| Nc1ncnc2c1ncn2[C@@H]1O[C@H](CO)[C@@H](O)[C@H]1F [2'-BETA-FLUORO-2',3'-DEOXYADENOSINE] | 320 µM | 52 µM |
